Among the data in ChEMBL document CHEMBL4190282, “The Conjugated Double Bond of Coniferyl Aldehyde Is Essential for Heat Shock Factor 1 Mediated Cytotoprotection” (J Nat Prod, 2017) are Activity values, retold here.

Activity calls are given as the source filed them. The calls are words filed in the database; no cut-off is given here.

The test system of data set [1] is L132. Description: Cytoprotective activity against IR-induced caspase3 cleavage in human L-132 cells at 3 uM pretreated for 1 hr followed by 10 Gy irradiation measured after 48 hrs by immunoblotting analysis. The format is functional, cell-based. In short, it runs like this: (§1)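 Human embryonic lung L132 cells in RPMI with 10% FBS. 1 h pretreatment at 3 μM, then 0.5 μM paclitaxel or 20 μM cisplatin for 24 h, or 10 Gy 137Cs γ-rays (3.81 Gy/min) for 48 h. Cleaved PARP and caspase-3 immunoblotted (ECL); bands normalized to loading control, fold-change vs negative control, ≥3 independent experiments.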

Data set [2] deals with L132. Description: Cytoprotective activity against IR-induced PARP cleavage in human L-132 cells at 3 uM pretreated for 1 hr followed by 10 Gy irradiation measured after 48 hrs by immunoblotting analysis. The format is functional, cell-based. The method in brief:
as §1

The target of data set [3] is T1, Heat shock factor protein 1 (Mus musculus) (UniProt P38532).
T1 sequence (whole entry): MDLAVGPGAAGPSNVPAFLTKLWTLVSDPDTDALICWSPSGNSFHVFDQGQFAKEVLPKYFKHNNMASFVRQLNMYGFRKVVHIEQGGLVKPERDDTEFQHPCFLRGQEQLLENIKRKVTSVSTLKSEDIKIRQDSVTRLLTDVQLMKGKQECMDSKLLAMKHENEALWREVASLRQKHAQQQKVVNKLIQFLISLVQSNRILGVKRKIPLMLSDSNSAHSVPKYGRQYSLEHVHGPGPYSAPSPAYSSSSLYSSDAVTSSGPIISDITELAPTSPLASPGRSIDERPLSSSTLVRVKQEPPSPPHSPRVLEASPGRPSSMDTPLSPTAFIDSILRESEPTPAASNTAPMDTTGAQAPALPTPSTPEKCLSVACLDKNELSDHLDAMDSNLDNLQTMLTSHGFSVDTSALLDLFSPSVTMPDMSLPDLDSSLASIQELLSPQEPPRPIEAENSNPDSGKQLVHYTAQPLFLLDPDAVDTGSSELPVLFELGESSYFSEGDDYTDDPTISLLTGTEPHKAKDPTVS
The data set can be described thus: Activation of HSF1 in MEF assessed as protection against cisplatin-induced PARP cleavage at 3 uM pretreated for 1 hr followed by cisplatin addition measured after 24 hrs by immunoblotting analysis. The format is cell-based. In short, it runs like this:
(§2)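 HSF1+/+ or HSF1−/− MEFs in DMEM with heat-inactivated 10% FBS, nonessential amino acids, glutamine, HEPES, 37 °C, 5% CO2. 1 h pretreatment at 3 μM, then 0.5 μM paclitaxel or 20 μM cisplatin for 24 h, or 10 Gy 137Cs γ-rays (3.81 Gy/min) for 48 h. Cleaved PARP and caspase-3 immunoblotted; bands normalized to loading control, fold-change vs negative control, ≥3 independent experiments.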

For data set [4], the system named is Mus musculus. The data set can be described thus: Protection against IR-induced reduction of spleen weight in ICR mouse at 10 mg/kg, ip administered once before and three times after irradiation measured after 9 days. The format is functional, organism-based. In short, it runs like this:
(§3)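 Female ICR mice (5–6 weeks) given 4.5 Gy whole-body IR, dosed ip at 10 mg/kg once before and three times after IR; 5 per group, sacrificed day 9. BM cellularity from H&E (hematopoietic cells per 200×200 μm area); peripheral WBC, lymphocytes, neutrophils; Ki67 IHC counted in five fields per femur; relative spleen weight vs control. Means ± SD, Student's t test.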

The subject of data set [5] is L132. Description: Cytoprotective activity against paclitaxel-induced caspase3 cleavage in human L-132 cells at 3 uM pretreated for 1 hr followed by paclitaxel addition measured after 24 hrs by immunoblotting analysis. The format is functional, cell-based. The method in brief:
as §1

The subject of data set [6] is Mus musculus. Description: Protection against IR-induced reduction of food and water intake in ICR mouse at 5 to 10 mg/kg, ip administered once before and three times after 7 Gy irradiation measured daily for 30 days. The format is functional, organism-based. In short, it runs like this:
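Female ICR mice (5–6 weeks, 25–30 g) given 7 Gy whole-body IR; dosed ip at 5 or 10 mg/kg once before and three times after IR, DMSO stock diluted in modified PBS. Survival days and radiation sickness signs checked twice daily; 10 mice per group.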

For data set [7], the system named is MEF. The data set can be described thus: Cytoprotective activity against cisplatin-induced caspase3 cleavage in HSF1 deficient MEF at 3 uM pretreated for 1 hr followed by cisplatin addition measured after 24 hrs by immunoblotting analysis. The format is functional, cell-based. To be noted: Mus musculus. In short, it runs like this: as §2
Data set [8] has as its system Mus musculus. Description: Protection against IR-induced reduction in circulating WBCs in ICR mouse at 10 mg/kg, ip administered once before and three times after 4.5 Gy irradiation measured after 9 days. The format is functional, organism-based. The method in brief: as §3
Data set [9] deals with L132. Description: Cytotoxicity against human L-132 cells assessed as reduction in cell viability up to 20 uM after 24 hrs by MTT assay. The format is cell-based. To be noted: l132, 24 h. The method in brief: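 L132 cells treated 24 h at indicated doses up to 20 μM. MTT (5 mg/mL in PBS) 4 h at 37 °C, formazan dissolved in DMSO, absorbance at 540 nm converted to cell number via calibration curve. Celastrol positive control.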

In data set [10] the target is T2, Heat shock factor protein 1 (Homo sapiens) (UniProt Q00613).
T2 sequence (whole entry): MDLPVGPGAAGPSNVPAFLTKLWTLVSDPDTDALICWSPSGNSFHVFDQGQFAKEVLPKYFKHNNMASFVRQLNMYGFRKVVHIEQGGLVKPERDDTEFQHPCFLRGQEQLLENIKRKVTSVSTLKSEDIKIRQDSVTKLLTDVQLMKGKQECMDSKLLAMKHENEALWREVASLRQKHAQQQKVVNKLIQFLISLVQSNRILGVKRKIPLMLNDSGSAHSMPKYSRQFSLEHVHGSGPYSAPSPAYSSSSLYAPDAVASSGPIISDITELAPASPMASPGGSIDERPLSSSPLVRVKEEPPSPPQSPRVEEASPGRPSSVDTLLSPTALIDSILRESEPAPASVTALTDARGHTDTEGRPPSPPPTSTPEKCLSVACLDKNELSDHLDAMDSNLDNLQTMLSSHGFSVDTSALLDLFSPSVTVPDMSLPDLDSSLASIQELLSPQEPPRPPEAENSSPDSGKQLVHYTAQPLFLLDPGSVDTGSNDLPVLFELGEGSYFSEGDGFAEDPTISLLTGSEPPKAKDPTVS
Description: Activation of HSF1 in human NCI-H460 cells assessed as upregulation of HSP70 protein levels at 10 to 30 uM after 12 hrs by Western blot analysis. The format is cell-based. The method in brief: (§4)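 NCI-H460 cells treated 12 h at 10 or 30 μM; HSF1, HSP27 and HSP70 detected by Western blot.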

Data set [11] concerns the target T2, Heat shock factor protein 1 (Homo sapiens). Description: Activation of HSF1 in human L132 cells assessed as increase in HSP70 protein levels at 3 uM after 12 hrs by immunoblotting analysis. The format is cell-based. The method in brief:
(§5)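 L132 cells treated at 3 μM for 12 h, or at various doses for 12 h, or at 3 μM over a time course. Lysates resolved by SDS-PAGE, blotted to nitrocellulose, milk-blocked, primary antibodies 18 h at 4 °C, ECL detection. HSP27, HSP70 and Ser326-phospho-HSF1 bands normalized to loading control; ≥3 independent experiments; celastrol 1 μM positive control.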

Data set [12] has as its system NCI-H460. Description: Upregulation of HSF1 protein level in human NCI-H460 cells at 10 to 30 uM after 12 hrs by Western blot analysis. The format is functional, cell-based. In short, it runs like this:
as §4

The target of data set [13] is T2, Heat shock factor protein 1 (Homo sapiens). The data set can be described thus: Induction of HSF1 phosphorylation at Ser326 residue in human L-132 cells at 3 uM after 12 hrs by immunoblotting analysis. The format is cell-based. In short, it runs like this: as §5

Turning to `COc1cc(/C=C/CO)ccc1O` [CONIFERYL ALCOHOL], the result in [1], in [2], in [3], in [4], in data set [5] and in data set [6] was Active. The result in [8], in [10], in [11], in [12] and in data set [13] was Active. In addition, the result in [7] was inactive. Further, the Activity result in data set [9] is given as “Non-Toxic”.

Regarding `COc1cc(/C=C/C=O)ccc1O` [CONIFERYL ALDEHYDE], the result in data set [1], in [2], in data set [3], in data set [4], in data set [5] and in data set [6] was Active. The result in [8], in data set [10], in data set [11], in data set [12] and in data set [13] was Active. The outcome in data set [7] was inactive. For the same compound, the Activity result in data set [9] is “Non-Toxic”.
